The subject of assay [1] is Mycoplasma pulmonis. Put plainly: Antibacterial activity against 10^6 CFU/ml Mycoplasma pulmonis MpUR1.1 assessed as viable cell count after 24 hrs. Format: functional. The following applies: Mycoplasmopsis pulmonis. The method, boiled down: (§1)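 For bactericidal testing, cells were exposed to peptides for 2 h or enrofloxacin for 24 h, then plated on solid medium at 37°C under anaerobic conditions. Colonies were read after 4 to 5 days. MBC was the lowest concentration killing 99.9% of cells. Triplicate.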

In assay [2] the test system is Mycoplasma pulmonis. Put plainly: Antibacterial activity against 10^6 CFU/ml Mycoplasma pulmonis MpUR1.1 after 48 hrs. The class given is functional. The conditions noted are these: Mycoplasmopsis pulmonis. The method, boiled down:
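Mycoplasmas seeded at 10^6 CFU/ml in Hayflick medium with 5% horse serum, with twofold serial drug dilutions (0.4 to 100 µM). Growth was followed by phenol red colour change. MIC was the lowest concentration giving complete growth inhibition at 48 h. Triplicate.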

The subject of assay [3] is Mycoplasma pulmonis. Put plainly: Ratio of MBC to MIC for Mycoplasma pulmonis MpUR1.1. The class given is functional, Mycoplasmopsis pulmonis. The essentials:
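MIC came from broth microdilution at 10^6 CFU/ml in Hayflick medium with 5% horse serum. Twofold dilutions ran from 0.4 to 100 µM, with phenol red read-out at 48 h. MBC came from plating after exposure (peptides 2 h, enrofloxacin 24 h) on solid medium at 37°C under anaerobic conditions. MBC was the concentration killing 99.9% of cells, with colonies read at 4 to 5 days.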

Assay [4] relates to Mycoplasma pulmonis. In words: Antibacterial activity against 10^6 CFU/ml log-phase Mycoplasma pulmonis MpUR1.1 assessed as viable cell count at 0.4 uM after 1 hr relative to control. Format: functional, Mycoplasmopsis pulmonis. The method, boiled down:
(§2)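 Time-kill on log-phase cells, about 10^6 CFU/ml in Hayflick broth, exposed to a single drug concentration at 37°C. Aliquots were taken at 1, 2 or 24 h, serially diluted and plated for viable counts. Counts were expressed as percent of the untreated culture. Values are the mean of two independent experiments.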

Assay [5] concerns Mycoplasma pulmonis. In words: Antibacterial activity against 10^6 CFU/ml growth-phase Mycoplasma pulmonis MpUR1.1 assessed as viable cell count after 2 hrs relative to control. The class given is functional. The conditions noted are these: Mycoplasmopsis pulmonis. The essentials:
as §2

Assay [6] relates to Mycoplasma pulmonis. Put plainly: Antibacterial activity against 10^6 CFU/ml log-phase Mycoplasma pulmonis MpUR1.1 assessed as viable cell count at 0.4 uM after 24 hrs relative to control. The class given is functional, Mycoplasmopsis pulmonis. The essentials: as §2
The test system of assay [7] is Mycoplasma pulmonis. Put plainly: Antibacterial activity against 10^6 CFU/ml Mycoplasma pulmonis MpUR1.1 assessed as viable cell count after 2 hrs. The class given is functional. The conditions noted are these: Mycoplasmopsis pulmonis. The essentials: as §1
In assay [8] the test system is Mycoplasma pulmonis. In words: Antibacterial activity against 10^6 CFU/ml log-phase Mycoplasma pulmonis MpUR1.1 assessed as viable cell count at 25 uM after 1 hr relative to control. The class given is functional, Mycoplasmopsis pulmonis. The essentials: as §2
For assay [9], the system named is Mycoplasma pulmonis. Put plainly: Antibacterial activity against 10^6 CFU/ml log-phase Mycoplasma pulmonis MpUR1.1 assessed as viable cell count at 25 uM after 24 hrs relative to control. The class given is functional, Mycoplasmopsis pulmonis. The method, boiled down: as §2
The subject of assay [10] is Mycoplasma pulmonis. Put plainly: Antibacterial activity against 10^6 CFU/ml log-phase Mycoplasma pulmonis MpUR1.1 assessed as viable cell count at 3.12 uM after 1 hr relative to control. Format: functional, Mycoplasmopsis pulmonis. The method, boiled down:
as §2

Assay [11] relates to Mycoplasma pulmonis. Put plainly: Antibacterial activity against 10^6 CFU/ml log-phase Mycoplasma pulmonis MpUR1.1 assessed as viable cell count at 3.12 uM after 24 hrs relative to control. The class given is functional, Mycoplasmopsis pulmonis. The method, boiled down:
as §2

Assay [12] deals with Mycoplasma pulmonis. Put plainly: Antibacterial activity against 10^6 CFU/ml log-phase Mycoplasma pulmonis MpUR1.1 assessed as viable cell count at 6.25 uM after 1 hr relative to control. The class given is functional, Mycoplasmopsis pulmonis. The method, boiled down:
as §2

The subject of assay [13] is Mycoplasma pulmonis. Put plainly: Antibacterial activity against 10^6 CFU/ml log-phase Mycoplasma pulmonis MpUR1.1 assessed as viable cell count at 6.25 uM after 24 hrs relative to control. The class given is functional, Mycoplasmopsis pulmonis. The method, boiled down:
as §2

Converted amounts (≈) assume the structure as drawn. The source made the active and inactive calls. The calls are words filed in the database; no cut-off is given here. Starred links: 1 amine or outer side, 2 acyl side, 3 side chain; linkers in the order of their positions; H or OH if unused. Positions of bridges follow the written chain, without caps; N, C: chain ends. Non-standard residues stand in square brackets, D forms with d. Residues, ends and D or L forms follow the SMILES beside them. X1 = CC(C)CCCCCCCCC[C@H](CC(=O)[*:1])O[*:2]; Orn = NCCC[C@H](N)C(=O)O

As for `CCN1CCN(c2cc3c(cc2F)c(=O)c(C(=O)O)cn3C2CC2)CC1` [ENROFLOXACIN], in the assay on Mycoplasma pulmonis [1], the MBC was determined as 0.29 µg/mL (≈ 0.807 µM). In addition, the minimum inhibitory concentration (MIC) against Mycoplasma pulmonis [2] amounted to 0.14 µg/mL (≈ 0.39 µM). For the same compound, in the assay on Mycoplasma pulmonis [3], the Ratio is on record as 2. For the same compound, the values for the Activity in the assay with Mycoplasma pulmonis [4] and in the assay with Mycoplasma pulmonis [6] were 89% and 0.22%, respectively. Also, the result in the assay with Mycoplasma pulmonis [5] was Active.

Turning to `CC(C)CCCCCCCCC[C@@H]1CC(=O)N[C@@H](CCC(=O)O)C(=O)N[C@@H](CC(C)C)C(=O)N[C@H](CC(C)C)C(=O)N[C@@H](C(C)C)C(=O)N[C@@H](CC(=O)O)C(=O)N[C@H](CC(C)C)C(=O)N[C@@H](CC(C)C)C(=O)O1` [SURFACTIN] (EL[dL]VD[dL]L; linker N-C via X1), it took 25.9 µg/mL (≈ 25 µM) to inhibit growth against Mycoplasma pulmonis [2] (MIC). The MBC with Mycoplasma pulmonis [7] is 104 µg/mL (≈ 100 µM). In addition, the Ratio in the assay with Mycoplasma pulmonis [3] is listed as 2. Further, the values for the Activity with Mycoplasma pulmonis [8] and with Mycoplasma pulmonis [9] were 43% and 0.08%, respectively. Also, the result in the assay with Mycoplasma pulmonis [5] was Active.

With `CC(C)C[C@@H]1NC(=O)[C@H](CCCN)NC(=O)[C@H](C(C)C)NC(=O)[C@@H]2CCCN2C(=O)[C@@H](Cc2ccccc2)NC(=O)[C@H](CC(C)C)NC(=O)[C@H](CCCN)NC(=O)[C@H](C(C)C)NC(=O)[C@@H]2CCCN2C(=O)[C@@H](Cc2ccccc2)NC1=O` [GRAMICIDIN S] (cyclo(L[dF]PV[Orn]L[dF]PV[Orn])), the MIC in the assay with Mycoplasma pulmonis [2] came out at 3.6 µg/mL (≈ 3.15 µM). Besides, the MBC in the assay with Mycoplasma pulmonis [7] is 7.1 µg/mL (≈ 6.22 µM). Moreover, the Ratio in the assay on Mycoplasma pulmonis [3] is listed as 2. The Activity in the assay on Mycoplasma pulmonis [10] is on record as 98%; in the assay on Mycoplasma pulmonis [11], 0.16%. The result in the assay on Mycoplasma pulmonis [5] was Active.

On to `CC(=O)NC(C)(C)C(=O)N1CCC[C@H]1C(=O)NC(C)(C)C(=O)N[C@@H](C)C(=O)NC(C)(C)C(=O)N[C@@H](C)C(=O)N[C@@H](CCC(N)=O)C(=O)NC(C)(C)C(=O)N[C@H](C(=O)NC(C)(C)C(=O)NCC(=O)N[C@@H](CC(C)C)C(=O)NC(C)(C)C(=O)N1CCC[C@H]1C(=O)N[C@H](C(=O)NC(C)(C)C(=O)NC(C)(C)C(=O)N[C@@H](CCC(=O)O)C(=O)N[C@@H](CCC(N)=O)C(=O)N[C@H](CO)Cc1ccccc1)C(C)C)C(C)C` [ALAMETHICIN], for which the MIC against Mycoplasma pulmonis [2] turned out to be 12.3 µg/mL (≈ 6.26 µM). Also, the MBC in the assay on Mycoplasma pulmonis [7] is 49.1 µg/mL (≈ 25 µM). In addition, in the assay on Mycoplasma pulmonis [3], the Ratio is recorded as 2. The figures for the Activity in the assay with Mycoplasma pulmonis [12] and in the assay with Mycoplasma pulmonis [13] were 31% and 0%, respectively. The result in the assay with Mycoplasma pulmonis [5] was Active.

In the assay with Mycoplasma pulmonis [2], `CCCCCC[C@H]1OC(=O)CNC(=O)[C@H]([C@H](C)O)NC(=O)[C@H](CO)NC(=O)[C@H]([C@H](C)CC)NC(=O)[C@H](CC(C)C)N(C)C(=O)[C@@H]1C` returned an MIC of 0.26 µg/mL (≈ 0.396 µM). Also, the MBC with Mycoplasma pulmonis [7] stood at 8.2 µg/mL (≈ 12.5 µM). Moreover, the Ratio with Mycoplasma pulmonis [3] was determined as 31. Besides, the Activity is 68% with Mycoplasma pulmonis [4] and 0.05% with Mycoplasma pulmonis [6]. In addition, the outcome with Mycoplasma pulmonis [5] was Active.

The record behind these values is ChEMBL document CHEMBL1142175, “Activities of antimicrobial peptides and synergy with enrofloxacin against Mycoplasma pulmonis” (2007).
